Data reported in article PMC3098311 (Nature, 2011).
“Also recorded” adds a separate entry of the source. One block for each compound: values may come before it. Where a SMILES comes first, the peptide text is derived from it. [ ]: non-standard residue; d: D form. Tyr(3-I) = N[C@@H](Cc1ccc(O)c(I)c1)C(=O)O; Hyp = O=C(O)[C@@H]1C[C@@H](O)CN1

Legend:
FLS2 [1] = target: T1, FLS2 (Arabidopsis thaliana, UniProt Q9FL28); test: Direct binding assay, saturation and specific binding of ^125I-Tyr-CLV3p
Method in brief: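 HA-tagged FLS2 was expressed for 6 h in fls2 mesophyll protoplasts (2.5 × 10^5 cells). Pelleted extract (50 μg total protein) was in pH 5.8 MES/KOH binding buffer with MgCl2, NaCl and DTT. Extract was incubated with 100 fmol 125I-Tyr-CLV3p, with or without unlabeled Tyr-CLV3p, for 30 min on ice. Bound label was collected on BSA-blocked glass-fibre filters and gamma-counted. Specific binding = total minus non-specific (10–20 μM unlabeled). Kd came from saturation/Scatchard nonlinear regression and sites per cell from Bmax; s.d., n=3.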

FLS2-BAK1 interaction = FLS2-BAK1 interaction (Arabidopsis thaliana, UniProt Q94F62+Q9FL28); test: FLS2-BAK1 interaction by co-IP in protoplasts; format: cell-based; conditions: for block of flg22- and CLV3p-triggered FLS2-BAK1 interaction: antagonist peptide at 50 μM
Method in brief: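 Mesophyll protoplasts came from 4-week soil-grown plants (23°C, 12 h/12 h). They were co-transfected with FLS2-HA and BAK1-FLAG and incubated for 6 h at room temperature. Cells were then exposed to flg22 (1, 10 nM), CLV3p (1 μM) or CLE40p (1 μM) for 10 min. Complexes were immunoprecipitated with anti-FLAG and detected with anti-HA on immunoblot.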

FLS2 [2] = target: T1, FLS2; test: Binding competition analysis with unlabeled peptides; conditions: unlabeled peptide; ^125I-Tyr-CLV3p 1 nM; 30 min on ice; non-specific binding with 10 μM unlabeled Tyr-CLV3p; n=3
Method in brief: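 FLS2-HA expressed for 6 h in fls2 mesophyll protoplasts (2.5 × 10^5 cells); pellet from vortexed, iced and 10,000 ×g-spun extract in 25 mM MES/KOH pH 5.8, 3 mM MgCl2, 10 mM NaCl (50 μg protein). Incubated 30 min on ice with 100 fmol 125I-Tyr-CLV3p ± unlabeled competitor; blocked glass-fibre filtration, cold wash, gamma counting; specific = total − nonspecific (10–20 μM unlabeled); non-linear regression.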

FRK1, WRKY29 and WRKY30 = test: qRT-PCR of flg22 early marker genes in protoplasts; format: cell-based, Arabidopsis; conditions: peptides for 1 h, 1 μM CLV3p, 1 μM CLE40p, n=3
Method in brief: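 Mesophyll protoplasts were treated with peptides for 1 h. Total RNA was extracted with TRIzol, and cDNA was made from 1 μg RNA with M-MLV reverse transcriptase. SYBR green real-time PCR followed, with ACT2 as the control gene.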

pWUS::GUS = pWUS::GUS reporter staining in the SAM; format: in vivo, Arabidopsis; conditions: seedlings grown 8 days with 1 μM peptide
Method in brief: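 pWUS::GUS seedlings were grown 8 days in liquid 0.5× MS/0.5% sucrose with or without 1 μM CLV3p, ΔCLV3p or flg22. They were fixed in 90% cold acetone for 20 min. Seedlings were vacuum-infiltrated with pH 7.0 phosphate buffer containing ferro/ferricyanide, Triton X-100, EDTA and 1 mM X-Gluc, then held 3 h at 37°C. Samples were dehydrated to 70% ethanol and imaged under a stereomicroscope.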

SAM = test: Assay for CLV3p-mediated SAM arrest; format: in vivo, Arabidopsis; conditions: 1 μM peptide in liquid medium
Method in brief: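 Col-0 and fls2 seeds, twenty per dish, grown in liquid 0.5× MS with 0.5% sucrose (pH 5.8), with or without 1 μM CLV3p. SAMs were cut, fixed overnight at 4°C in 4% paraformaldehyde/4% DMSO, eosin-stained and paraffin-embedded. Sections of 8 μm were Giemsa-stained (0.1%, 5 min) and imaged by light microscopy.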

Arabidopsis seedlings = test: Seedling growth inhibition analysis; format: in vivo; conditions: for root growth: WT seedlings, flg22 1, 10 nM, CLV3p 1 μM or CLE40p 1 μM
Method in brief: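 Col-0, fls2, Ler, fls2-24 and clv2-1 seedlings were grown in 6-well plates in liquid 0.5× MS, 0.5% sucrose, pH 5.8. Treatment was flg22 (1, 10 nM) or CLV3p (1 μM), and growth was assessed after 6 or 8 days.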

endogenous MPK3 and MPK6 = test: In-gel kinase assay of MAPK activation in mesophyll protoplasts; format: cell-based, Arabidopsis
[3] = test system: FRK1, WRKY29, WRKY30, MYB15, MYB51 and PEP3; test: qRT-PCR of immune marker genes in isolated SAM tissues; format: in vivo, Arabidopsis; conditions: n=3
WUS = test: qRT-PCR of WUS in isolated SAM tissues; format: in vivo, Arabidopsis; conditions: 1 μM CLV3p for 1 h; WT and mutant seedlings; n=3
Method in brief: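 Seedlings grew 8 days in liquid 0.5× MS, 0.5% sucrose, pH 5.8, then got 1 h peptide treatment (1 nM or 1 μM). SAM tissues were harvested after snap-freezing in liquid nitrogen, and RNA was TRIzol-extracted. SYBR Green real-time qRT-PCR used ACT2 as the control gene.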

Sequence of FLS2-BAK1 interaction (Q9FL28 24-1173): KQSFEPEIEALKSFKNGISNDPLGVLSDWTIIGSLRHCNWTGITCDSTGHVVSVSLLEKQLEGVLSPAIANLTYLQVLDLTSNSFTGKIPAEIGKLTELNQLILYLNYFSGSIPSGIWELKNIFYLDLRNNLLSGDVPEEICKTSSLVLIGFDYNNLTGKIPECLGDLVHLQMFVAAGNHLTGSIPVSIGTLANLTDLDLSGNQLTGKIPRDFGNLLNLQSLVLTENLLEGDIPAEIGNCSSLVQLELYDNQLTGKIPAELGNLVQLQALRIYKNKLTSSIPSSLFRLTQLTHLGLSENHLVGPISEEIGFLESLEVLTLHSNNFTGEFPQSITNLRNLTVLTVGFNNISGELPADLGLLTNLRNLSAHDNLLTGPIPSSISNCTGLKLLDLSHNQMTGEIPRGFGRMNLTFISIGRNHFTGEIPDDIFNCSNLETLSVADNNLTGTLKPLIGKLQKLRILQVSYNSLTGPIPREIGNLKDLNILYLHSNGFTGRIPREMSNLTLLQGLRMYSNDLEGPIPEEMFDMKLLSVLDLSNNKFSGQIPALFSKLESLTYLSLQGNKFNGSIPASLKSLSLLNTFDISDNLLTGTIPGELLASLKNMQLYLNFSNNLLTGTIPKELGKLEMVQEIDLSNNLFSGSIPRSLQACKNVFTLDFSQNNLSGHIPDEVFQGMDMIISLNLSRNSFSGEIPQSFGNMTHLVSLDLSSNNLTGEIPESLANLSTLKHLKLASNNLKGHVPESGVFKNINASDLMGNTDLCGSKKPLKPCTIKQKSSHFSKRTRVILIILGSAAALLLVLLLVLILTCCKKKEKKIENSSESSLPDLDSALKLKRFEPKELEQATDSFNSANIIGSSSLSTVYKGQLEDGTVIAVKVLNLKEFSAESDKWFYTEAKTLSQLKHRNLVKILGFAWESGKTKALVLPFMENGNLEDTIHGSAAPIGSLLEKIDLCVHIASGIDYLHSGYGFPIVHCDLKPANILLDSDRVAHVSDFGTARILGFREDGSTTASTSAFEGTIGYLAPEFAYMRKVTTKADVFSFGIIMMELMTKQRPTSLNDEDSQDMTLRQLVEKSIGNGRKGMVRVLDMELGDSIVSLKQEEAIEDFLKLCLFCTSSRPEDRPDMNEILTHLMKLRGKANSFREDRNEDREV
Sequence of FLS2-BAK1 interaction (Q94F62 26-615 partner): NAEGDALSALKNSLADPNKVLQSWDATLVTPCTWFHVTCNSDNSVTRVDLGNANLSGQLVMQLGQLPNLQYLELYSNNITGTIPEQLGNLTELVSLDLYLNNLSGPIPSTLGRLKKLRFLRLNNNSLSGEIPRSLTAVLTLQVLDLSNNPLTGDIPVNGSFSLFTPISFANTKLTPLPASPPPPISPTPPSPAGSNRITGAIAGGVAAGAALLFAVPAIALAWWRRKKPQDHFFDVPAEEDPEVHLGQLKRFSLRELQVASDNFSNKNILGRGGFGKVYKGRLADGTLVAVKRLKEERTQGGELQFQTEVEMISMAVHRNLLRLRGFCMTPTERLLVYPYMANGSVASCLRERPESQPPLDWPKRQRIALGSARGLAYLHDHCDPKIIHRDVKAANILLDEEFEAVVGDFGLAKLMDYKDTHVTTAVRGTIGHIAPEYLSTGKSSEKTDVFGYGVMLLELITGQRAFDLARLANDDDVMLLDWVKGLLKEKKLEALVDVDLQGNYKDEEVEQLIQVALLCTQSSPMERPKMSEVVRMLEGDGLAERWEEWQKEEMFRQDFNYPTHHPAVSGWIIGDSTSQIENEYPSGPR
T1 sequence (Q9FL28 24-1173): as the sequence (Q9FL28 24-1173) above

Compound: CC(C)C[C@H](NC(=O)[C@@H]1CCCN1C(=O)[C@H](CC(=O)O)NC(=O)[C@@H]1C[C@@H](O)CN1C(=O)CNC(=O)[C@H](CO)NC(=O)[C@@H]1C[C@@H](O)CN1C(=O)[C@@H](NC(=O)[C@@H](NC(=O)[C@H](CCCNC(=N)N)NC(=O)[C@@H](N)Cc1ccc(O)c(I)c1)[C@@H](C)O)C(C)C)C(=O)N[C@@H](Cc1c[nH]cn1)C(=O)N[C@@H](Cc1c[nH]cn1)C(=O)O [^125I-Tyr-CLV3p] (H-[Tyr(3-I)]RTV[Hyp]SG[Hyp]DPLHH-OH; N-terminus and C-terminus assumed)
- Kd (FLS2 [1]): 0.0347 µM
- binding sites per cell (FLS2 [1]; estimated from Bmax and 50 ug protein from 2.5 × 10^5 cells, total cell extracts): 6.36 × 10^4 binding sites per cell
- specific binding of ^125I-Tyr-CLV3p (FLS2 [1]; wild-type FLS2 expressed in null fls2 protoplasts, non-specific binding with 20 μM unlabeled Tyr-CLV3p, n=3): showed specific binding; also recorded: specifically binds to FLS2

- block of flg22- and CLV3p-triggered FLS2-BAK1 interaction (FLS2-BAK1 interaction; listed as Flg22-Δ2): blocks CLV3p and flg22 signalling
- competition with ^125I-Tyr-CLV3p for specific binding to FLS2 (FLS2 [2]): could be competed
Compound: QRLSTGSRINSAKDDAAGLQ [flg22-Δ2]
- block of flg22- and CLV3p-triggered FLS2-BAK1 interaction (FLS2-BAK1 interaction): effectively competed with and blocked flg22 and CLV3p signalling

Compound: RQVP^hTGSDPLHH [CLE40p, reference compound]
- flg22 early marker gene activation (FRK1, WRKY29 and WRKY30): did not promote
- repression of pWUS::GUS reporter (pWUS::GUS): repression of WUSCHEL (WUS)
- SAM growth arrest (SAM): triggered the growth arrest of SAM
- root growth (Arabidopsis seedlings; 6 or 8 days): root growth inhibition

Compound: RTVP^hSGP^hDPLH [ΔCLV3p]
- activating or blocking FLS2 signalling (endogenous MPK3 and MPK6; Fig. 1a, data not shown): ineffective in activating or blocking FLS2 signalling

- concentration of equal potency in peptide titration, FLS2 and BAK1 co-IP (FLS2-BAK1 interaction; CLV3p, 10 min): 1 µM
- competition with ^125I-Tyr-CLV3p for specific binding to FLS2 (FLS2 [2]): could be competed
- MAPK activation (endogenous MPK3 and MPK6; protoplasts, 1 μM CLV3p, 1 μM ΔCLV3p or 100 nM flg22 for 10 min): activated similar MAPK activities
Compound: RTVP^hSGP^hDPLHH [CLV3p]
- flg22 early marker gene activation (FRK1, WRKY29 and WRKY30): activated similar early marker genes; also recorded: triggers flg22 marker gene activation
- repression of pWUS::GUS reporter (pWUS::GUS): repression of a sensitive pWUS::GUS reporter; also recorded: represses pWUS::GUS expression
- immune marker gene activation in the SAM ([3]; 1 nM flg22 or 1 μM CLV3p for 1 h, WT and mutant seedlings): in WT, clv1-1, clv2-1 but not fls2-24
- exogenous CLV3p needed for complementation of clv3-2 for immune marker gene expression in the SAM ([3]; clv3-2 seedlings treated with 0-100 nM CLV3p for 1 h): nM range
- SAM growth arrest (SAM): very active in triggering the typical SAM arrest; also recorded: suppresses the SAM in Col-0 and fls2 plants
- shoot growth (Arabidopsis seedlings; Col-0 and Ler WT seedlings, flg22 1, 10 nM or CLV3p 1 μM, 6 or 8 days): did not inhibit shoot growth
- root growth (Arabidopsis seedlings; 6 or 8 days): caused stronger root growth arrest
- root growth arrest in the clv2-1 mutant (Arabidopsis seedlings; clv2-1 seedlings, CLV3p 1 μM): abolished
- growth effect in two independent fls2 mutants (Arabidopsis seedlings; fls2 and fls2-24 seedlings, flg22 1, 10 nM or CLV3p 1 μM): retained
- repression of WUS in the SAM (WUS): only in the SAM of WT and fls2-24, but not clv1-1 and clv2-1

- competition with ^125I-Tyr-CLV3p for specific binding to FLS2 (FLS2 [2]): could be competed
Compound: YRTVP^hSGP^hDPLHH [Tyr-CLV3p]
